The results in this text go back to ChEMBL document CHEMBL1156973, “(-)-Carbodine: enantiomeric synthesis and in vitro antiviral activity against various strains of influenza virus including H5N1 (avian influenza) and novel 2009 H1N1 (swine flu)” (Bioorg Med Chem Lett, 2010).

Structures are written as SMILES. A value given as a limit tells only on which side of the number the result lay.

Data set [1] relates to H5N1 subtype. The data set can be described thus: Antiviral activity against Influenza A virus Gull/PA/4175/83/H5N1 infected MDCK cells after 42 to 46 hrs by neutral red dye uptake assay. Format: functional, organism-based, Influenza A virus (A/gull/Pennsylvania/4175/83(H5N1)). To be noted: Influenza A virus, MDCK.
Data set [2] concerns Influenza A virus. The data set can be described thus: Antiviral activity against Influenza A virus Vietnam/1203/ 2004H/H5N1 infected MDCK cells after 42 to 46 hrs by neutral red dye uptake assay. In kind it is functional, organism-based, A/Viet Nam/1203/2004(H5N1). To be noted: Influenza A virus, A/Viet Nam/1203/2004(H5N1), MDCK.
For the next data set, the system named is MDCK. Kind of data set: Cytotoxicity against MDCK cells after 3 days by neutral red dye uptake assay. In kind it is cell-based. The settings on record: Canis lupus familiaris, 72 h. An outline of the steps: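 Uninfected MDCK cells in replicate wells were exposed to serial compound dilutions and cell viability was read by neutral red uptake. IC50 is the drug concentration giving 50% cell inhibition without virus.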

A short description of data set [3]: Selectivity ratio of IC50 for MDCK cells to EC50 for Influenza A virus Duck/MN/1525/81/H5N1 by neutral red dye uptake assay. In kind it is ADME, cell-based. To be noted: dog; for selectivity ratio: MDCK cells, read-out: Ratio IC50/EC50. In outline:
(§1)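 Neutral red uptake in MDCK cells: IC50 (50% inhibition of uninfected cells) divided by EC50 (50% inhibition of virus effect), both from replicate serial-dilution assays.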

Data set [4] is described as follows: Selectivity ratio of IC50 for MDCK cells to EC90 for Influenza A virus Duck/MN/1525/81/H5N1 by virus yield reduction assay. In kind it is ADME, cell-based. To be noted: dog, MDCK cells. In outline: (§2)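 IC50 (50% inhibition of uninfected MDCK cells) divided by EC90 (concentration reducing the infectious virus titer by 90% in the yield reduction assay).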
The nature of data set [5]: Selectivity ratio of IC50 for MDCK cells to EC50 for inhibition of virus-induced cytopathic effect of Influenza A virus Gull/PA/4175/83/H5N1. The settings on record: dog, MDCK cells; read-out: Ratio IC50/EC50. In kind it is cell-based. An outline of the steps:
(§3)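 IC50 (50% inhibition of uninfected MDCK cells) divided by EC50 (concentration reducing virus-induced CPE by 50%, scored visually), both from replicate serial-dilution assays.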
A general note: Damage to the host cells serves as the signal in cytopathic effect assays.

A short description of data set [6]: Selectivity ratio of IC50 for MDCK cells to EC50 for inhibition of virus-induced cytopathic effect of Influenza A virus Hong Kong/213/2003/H5N1. Format: cell-based. The settings on record: dog, read-out: Ratio IC50/EC50. In outline: as §3
The nature of data set [7]: Selectivity ratio of IC50 for MDCK cells to EC50 for Influenza A virus Hong Kong/213/2003/H5N1 by neutral red dye uptake assay. Format: ADME, cell-based. To be noted: dog; for selectivity ratio: MDCK cells, read-out: Ratio IC50/EC50. In outline: as §1
Data set [8] can be described thus: Selectivity ratio of IC50 for MDCK cells to EC90 for Influenza A virus Vietnam/1203/ 2004H/H5N1 by virus yield reduction assay. Format: ADME, cell-based. To be noted: dog; for selectivity ratio: MDCK cells. In outline:
as §2

The subject of data set [9] is Influenza A virus. Kind of data set: Antiviral activity against Influenza A virus California/07/2009 /H1N1 infected MDCK cells after 3 days by virus yield reduction assay. In kind it is functional, A/California/07/2009(H1N1). To be noted: Influenza A virus, A/California/07/2009(H1N1), MDCK, 72 h.
Data set [10] can be described thus: Antiviral activity against Influenza A virus Solomon Islands/03/2006/H1N1 infected MDCK cells assessed as inhibition of virus-induced cytopathic effect after 3 days. In kind it is functional, organism-based, Influenza A virus (A/Solomon Islands/3/2006(H1N1)). In outline: (§4)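 Triplicate MDCK (ATCC CCL-34) wells got serial dilutions of compound. They were then inoculated with ≤300 CCID50, enough for ~100% CPE in control wells within 3 days, using the same inoculum for all replicates. CPE was scored visually. EC50 is the concentration reducing CPE by 50%, as the mean of triplicates.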

The test system of data set [11] is Influenza A virus. The data set can be described thus: Antiviral activity against Influenza A virus Wisconsin/67/2005/H3N2 infected MDCK cells after 42 to 46 hrs by neutral red dye uptake assay. In kind it is functional, organism-based, Influenza A virus (A/Wisconsin/67/2005(H3N2)). An outline of the steps:
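Triplicate MDCK wells got serial compound dilutions, then ≤300 CCID50 of virus, with the same inoculum for all replicates. Antiviral effect was read by neutral red dye uptake. EC50 is the concentration giving 50% inhibition of the virus effect, as the mean of triplicates.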

A further data set has as its system Influenza B virus. Kind of data set: Antiviral activity against Influenza B virus Malaysia/2506/2004 infected MDCK cells assessed as inhibition of virus-induced cytopathic effect after 3 days. In kind it is functional, organism-based, B/Malaysia/2506/2004. The settings on record: Influenza B virus, B/Malaysia/2506/2004, MDCK, 72 h. An outline of the steps:
as §4

Data set [12] can be described thus: Selectivity ratio of IC50 for MDCK cells to EC90 for Influenza A virus California/07/2009 /H1N1 by virus yield reduction assay. Format: ADME, cell-based. To be noted: dog, MDCK cells. An outline of the steps:
as §2

A short description of data set [13]: Selectivity ratio of IC50 for MDCK cells to EC50 for Influenza A virus Solomon Islands/03/2006/H1N1 by neutral red dye uptake assay. In kind it is ADME, cell-based. The settings on record: dog; for selectivity ratio: MDCK cells, read-out: Ratio IC50/EC50. An outline of the steps: as §1
Data set [14] is described as follows: Selectivity ratio of IC50 for MDCK cells to EC90 for Influenza A virus Solomon Islands/03/2006/H1N1 by virus yield reduction assay. Format: ADME, cell-based. The settings on record: dog, MDCK cells. In outline:
as §2

In data set [15] the test system is H5N1 subtype. Kind of data set: Antiviral activity against Influenza A virus Duck/MN/1525/81/H5N1 infected MDCK cells assessed as inhibition of virus-induced cytopathic effect after 3 days. Format: functional, organism-based, Influenza A virus (A/duck/Minnesota/1525/1981(H5N1)). The settings on record: Influenza A virus, MDCK, 72 h.

By EC50 is commonly meant the concentration at which the effect is half-maximal. What is called IC50 is the midpoint of a concentration-inhibition curve. Read a low IC50 as inhibition by little substance. By EC90 is commonly meant the concentration needed for an effect of 90%. High values mean weaker potency, low ones greater potency.

In the case of `Nc1ccn([C@@H]2C[C@H](CO)[C@@H](O)[C@H]2O)c(=O)n1`, the EC50 is 1 µM in the data set with H5N1 subtype [1]; 1.5 µM in the data set on Influenza A virus [2]; 0.7 µM in data set [10] (mdck); 2 µM with Influenza A virus [11] (mdck); 0.6 µM with Influenza B virus; 1.8 µM in the data set on H5N1 subtype [15]. The compound further came in with an IC50 with MDCK greater than 414 µM. Further, the “Ratio IC50/EC50” value was greater than 207 in data set [3] (mdck), greater than 518 in [7] (mdck) and greater than 690 in [13] (mdck). Moreover, the selectivity ratio in data set [4] was greater than 39; in data set [5], greater than 518; in [6], greater than 591; in data set [12] it was greater than 109; in [14] it was greater than 318. In addition, in data set [8] (mdck), the Ratio was greater than 73. Moreover, the 90% effect level in the data set with Influenza A virus [9] (EC90) was put at 3.8 µM.
For the compound `Nc1ccn([C@H]2C[C@@H](CO)[C@H](O)[C@@H]2O)c(=O)n1`, the half-maximal effective concentration (EC50) in the data set on H5N1 subtype [1] was greater than 41 µM; in the data set with Influenza A virus [2] it was greater than 41 µM; in data set [10] (Influenza A virus, MDCK, 72 h) it was greater than 41 µM; with Influenza A virus [11] (Influenza A virus, MDCK) it was greater than 41 µM; in the data set on Influenza B virus, greater than 41 µM; in the data set on H5N1 subtype [15], greater than 414 µM. The IC50 in the data set on MDCK is greater than 414 µM. Also, the selectivity ratio in data set [3] was 1; in data set [4], 1; in data set [5], less than 10; in [6], less than 10; in data set [7], less than 10; in data set [8] it was less than 10. Also, the selectivity ratio in data set [12] is 1; in data set [13], less than 10; in data set [14] it was less than 10. In addition, in the data set with Influenza A virus [9], the EC90 was greater than 414 µM.
With `NC(=O)c1ncn([C@@H]2O[C@H](CO)[C@@H](O)[C@H]2O)n1` [RIBAVIRIN], the EC50 in the data set on H5N1 subtype [1] amounted to 27.4 µM; in the data set with Influenza A virus [2] it was 13.9 µM; in data set [10] (Influenza A virus, MDCK, 72 h), 23.3 µM; in the data set with Influenza A virus [11] (Influenza A virus, MDCK), 20.2 µM; with Influenza B virus, 10.2 µM; with H5N1 subtype [15], 35.4 µM. The IC50 with MDCK was greater than 1310 µM. The selectivity ratio in data set [3] is greater than 40; in data set [4] it was greater than 30; in [5] it was greater than 55; in [6], greater than 305; in [7], greater than 139; in data set [8], greater than 113. The selectivity ratio in [12] is greater than 101; in data set [13] it was greater than 52; in data set [14], greater than 49. For the same compound, in the data set with Influenza A virus [9], the EC90 turned out to be 13 µM.
